Experimental data from ChEMBL document CHEMBL4513216, “Probing the Open Global Health Chemical Diversity Library for Multistage-Active Starting Points for Next-Generation Antimalarials” (ACS Infect Dis, 2020).

Experiment: Toxicity liver stage against HepG2, at 10uM
Format: cell-based
Parameters: test concentration 10 uM, cell line HepG2-A16-CD81EGFP
Conditions: human, HepG2-A16-CD81EGFP cells; read-out: INHIBITION
Method in brief: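 Uninfected HepG2-A16-CD81EGFP cells, 3 × 10^3 per well, 1536-well, plated on prespotted compound at 10 μM final, parasite-free screening media added to match infected plates; puromycin 10 μM positive, DMSO 0.5% negative; run in parallel with 48 h PbLuc assay at 37 °C, 5% CO2; viability by CellTiter-Glo luminescence, normalized to controls.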

Structure (SMILES)	cytotoxicity at 10 µM [%]
CNCCCNC1CCN(c2ccc(-n3ccnc3)cc2)CC1	-3.03
CC(C)(C)c1cc(=O)[nH]c(-c2ccccc2CN2CCCCCC2)n1	-42
Cc1nc(N)sc1C(=O)N1CCCC(COc2ccc(F)cc2)C1 (stereo unspecified)	-143
CN(CCCc1ccccc1)C(=O)c1ccccc1NCC(=O)O	-6.96
CCS(=O)(=O)c1ncc(CN(C)CCc2ccccn2)n1CCOC	-3.98
Cc1cccc(-c2nc3cc(S(=O)(=O)N4CCCC4)ccc3n2C)n1	16.8
COCc1nc(CNc2cc(C)nc(-c3ccccc3)n2)no1	7.06
CC(C)=CCN1CCN(C(=O)c2cc(C(C)C)no2)[C@H]2CS(=O)(=O)C[C@H]21	-7.86
COCc1ncn(Cc2nc(-c3ccco3)oc2C)n1	-8.53
CCC[C@@H]1CN(Cc2ccccc2SC)C[C@H]1NC(C)=O	-5.73
CC(C)(N)c1cn(C2CCN(C3CCSCC3)CC2)nn1	-10.7
COCCOCC(=O)N1CCC2(CCCN(C3CCOCC3)C2=O)C1 (stereo unspecified)	-133
Cc1cnc(Cn2cc(-c3cccc(C(C)N(C)C)c3)nn2)cn1 (stereo unspecified)	-0.807
CCc1ccc(-c2c(C)c(-c3cnn(C)c3)nc(N)c2C#N)o1	-133
CCNC(=O)[C@@H]1C[C@@H](NC(=O)c2cccn2C)CN1CCCSC	-122
Cc1cc2nc(C(C)C)cc(N[C@H](C(N)=O)C(C)C)n2n1	-1.66
CCOCCOc1ccccc1C(=O)N1CCCC(c2ncc[nH]2)C1 (stereo unspecified)	-14.2
Cc1cnn(CC2CN(Cc3cccnc3)CCO2)c1 (stereo unspecified)	-3.27
CC(C)CC(=O)NS(=O)(=O)c1ccc2c(c1)OCCCO2	-9.02

Structure (SMILES)	cytotoxicity at 10 µM [%]
CC(C)c1nc2c(n1C)CCN(Cc1nc(-c3cccnc3)no1)C2	-1.43
COc1c(CNCCNC(=O)c2ccccc2F)c(C)nn1C	-0.644
CCCNC(=O)NC(=O)CNC(C)(C)c1ccc2c(c1)OCO2	-12.7
CC1COCCN1Cc1nc(-c2ccsc2)no1 (stereo unspecified)	-17.8
Cc1ccc(-c2cc(C(=O)NCCN3CCCS3(=O)=O)[nH]n2)o1	-7.98
Cc1nc(CN2CCCC(NCCCc3ccccc3)C2)no1 (stereo unspecified)	-3.9
Cc1cccc(NC2CCN(C(=O)Nc3cc(F)ccc3F)CC2)n1	-10.7
Cc1noc2ncc(C(=O)N3CCCC3c3ccsc3)cc12 (stereo unspecified)	-10.4
CN(C)c1cc(CNC(=O)c2c(F)cccc2F)ccn1	-18.1
CC(C)c1cnc(CN(C)C2CCN(CCCc3cnn(C)c3)C2)o1 (stereo unspecified)	-13.3
CCc1ncc2c(n1)CN(CC(=O)Nc1cc(C)on1)CC2	0.049
COc1cccc(CN2CCCC(c3cc(C(N)=O)[nH]n3)C2)c1 (stereo unspecified)	-1.67
Cn1nc2c(cc1=O)CN(Cc1nc(-c3ccco3)no1)CC2	1.22
O=C(NCCc1ccc(I)s1)N1CCC1	-11.1
Cc1cnn(CC(C)NCc2nc(-c3ccsc3)oc2C)c1 (stereo unspecified)	-2.6
CN(C)CCN1CCN(C(=O)c2ccn(C)c(=O)c2)CC1	-4.14
Cc1ccc(NC2CCN(C(=O)COC3CCCCC3)CC2)nn1	5.94
Cc1ccc(S(=O)(=O)NC(=O)CCC2CCCO2)cc1 (stereo unspecified)	-15.7
CC1COCCN1C(=O)c1cccc(OCc2cscn2)c1 (stereo unspecified)	-9.93

Structure (SMILES)	cytotoxicity at 10 µM [%]
Cc1cc(C2CCCN2Cc2cc(=O)n(C)c(=O)n2C)on1 (stereo unspecified)	-4.72
Cc1cncc(C(=O)N2C[C@@H]3CN(S(C)(=O)=O)CCO[C@@H]3C2)c1	-4.87
CN1CC(=O)N(c2ccccc2)CC12CCN(C(=O)c1ccnnc1)C2 (stereo unspecified)	3.39
CN(C)CCOCC1CN(C(=O)c2cccn2C)Cc2ccnn2C1 (stereo unspecified)	13.5
Cc1cccc(CN2CC[C@@H]3[C@@H]2CCN3C(=O)c2ccno2)n1	-18.2
Cn1cc(C2CC(=O)NC23CCN(C(=O)Cc2ccccn2)CC3)cn1 (stereo unspecified)	5.06
O=C(O)[C@]12CCCN(Cc3cccs3)C[C@H]1CN(c1ncccn1)C2	7.58
CCn1ncc2c1C(COC)CN(c1ncc(F)cn1)C2 (stereo unspecified)	14.6
CCS(=O)(=O)N1CC[C@H]2C(=O)N(Cc3cccnc3)CCO[C@H]2C1	-80.4
O=C1CC2(CCN(CC3CC3)C2)CN1c1cccnc1 (stereo unspecified)	-1.18
CN(C)CCN1CCOCC2(CCN(Cc3ccc[nH]3)CC2)C1	0.626
O=C(C1CN(CC2CC2)CC12CCOCC2)N1CCOCC1 (stereo unspecified)	6.07
CN1C(=O)CC(c2ccccc2)C12CCN(CC1CCOCC1)CC2 (stereo unspecified)	1.02
CN1CCN(C(=O)[C@H]2C[C@H]3[C@H](CCN3Cc3cccs3)O2)CC1	-7.64
O=C(CCc1cccnc1)N1CCC2(CCN(CC3CCCC3)C2)C1 (stereo unspecified)	3.82
CN(Cc1cncnc1)[C@@H]1CN(C(=O)C2CC2)[C@@H]2CCCO[C@H]12	-112
CC(=O)N1C[C@H]2CC[C@@H](C1)N(S(=O)(=O)c1ccccc1Cl)C2	-4
CC(C)CNC(=O)N1C[C@@H]2C[C@H](C(=O)NCc3ccccc3)[C@H](C1)O2	-0.924
